# Measurements published in ChEMBL document CHEMBL4837203, “Innovative C2-symmetric testosterone and androstenedione dimers: Design, synthesis, biological evaluation on prostate cancer cell lines and binding study to recombinant CYP3A4” (Eur J Med Chem, 2021).
# Experiments:
# Cytochrome P450 3A4 [1] = target: T1, Cytochrome P450 3A4 (Homo sapiens, UniProt P08684); test: Inhibition of human CYP3A4 assessed as dissociation constant; type: ADME
# How it was run: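 Spectral titration of 2 μM codon-optimized full-length human CYP3A4 in 0.1 M phosphate pH 7.4 with 20% glycerol and 1 mM DTT, at ambient temperature. Ligand was added from DMSO in small aliquots, keeping final solvent below 2%. Absorbance difference spectra were recorded, and Kd was taken from hyperbolic or quadratic fits to the titration plots.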
# Cytochrome P450 3A4 [2] = target: T1, Cytochrome P450 3A4; test: Inhibition of recombinant human CYP3A4 using BFC as substrate; type: ADME
# How it was run: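 Codon-optimized full-length recombinant human CYP3A4 in a soluble reconstituted system. Activity measured was debenzylation of 7-benzyloxy-4-(trifluoromethyl)coumarin; IC50 values were determined.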
# LNCaP [3] = test: Antiproliferative activity against androgen-sensitive human LNCaP cells assessed as inhibition of cell growth incubated for 48 hrs by MTT assay; type: functional, cell-based
# How it was run: (§1)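 MTT assay. Cells were seeded at 8 × 10^3/well and left overnight, then grown 48 h in fresh medium with a range of compound concentrations. They were stained with 0.5 mg/mL MTT for 3 h, solubilised in 10% Triton X-100 in acidic isopropanol (0.1 N HCl), and read at 590 nm. Growth inhibition was calculated against control plates fixed on the treatment day. LNCaP and PC3 were kept in RPMI with 10% calf serum. Three replicate wells per condition, three independent repeats.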
# PC-3 = test: Antiproliferative activity against androgen-insensitive human PC-3 cells assessed as inhibition of cell growth incubated for 48 hrs by MTT assay; type: functional, cell-based; settings: PC-3, 48 h; how it was run: as §1
# DU-145 = test: Antiproliferative activity against androgen-insensitive human DU-145 cells assessed as inhibition of cell growth incubated for 48 hrs by MTT assay; type: functional, cell-based; settings: DU-145, 48 h
# LNCaP [4] = test: Antiproliferative activity against androgen-sensitive human LNCaP cells assessed as inhibition of testosterone-induced cell growth at 0.25 uM incubated for 48 hrs by MTT assay; type: functional; parameters: scale not given: the % may be the effect or the level left
# How it was run: (§2)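 Androgen-stimulated proliferation in LNCaP: cells seeded at 8 × 10^3/well in RPMI with 10% FBS and grown 48 h. Then exposed 48 h to 0.1 nM testosterone alone or combined with test agent at 0.125–1 μM. Vehicle control was 0.1% DMSO. Read-out was MTT (3 h, 37 °C) at OD 590 nm, as fold induction versus vehicle. Triplicate wells ×3 repeats.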
# LNCaP [5] = test: Antiproliferative activity against androgen-sensitive human LNCaP cells assessed as inhibition of testosterone-induced cell growth at 0.5 uM incubated for 48 hrs by MTT assay relative to non-stimulation; type: functional; parameters: scale not given: the % may be the effect or the level left; how it was run: as §2
# LNCaP [6] = test: Antiproliferative activity against androgen-sensitive human LNCaP cells assessed as inhibition of testosterone-induced cell growth at 1 uM incubated for 48 hrs by MTT assay relative to non-stimulation; type: functional; parameters: scale not given: the % may be the effect or the level left
# How it was run: (§3)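 LNCaP cells were seeded at 8 × 10^3/well in medium with 10% FBS and grown 48 h. They were then exposed for 48 h to 0.1 nM testosterone or DHT, alone or with compound at 0.125, 0.25, 0.5 or 1 μM. Vehicle control was 0.1% DMSO. Read-out was MTT for 3 h at 37 °C, then OD 590 nm, given as fold proliferation versus vehicle. Triplicate wells, three independent repeats; SEM, n = 3.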
# LNCaP [7] = test: Antiproliferative activity against androgen-sensitive human LNCaP cells assessed as inhibition of DHT-induced cell growth at 1 uM incubated for 48 hrs by MTT assay relative to non-stimulation; type: functional; parameters: scale not given: the % may be the effect or the level left
# How it was run: (§4)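 LNCaP cells seeded at 8 × 10^3/well in RPMI with 10% FBS and grown 48 h. Then treated with 0.1 nM DHT alone or with test agent at 0.125, 0.25, 0.5 or 1 μM for 48 h. Control was 0.1% DMSO. MTT for 3 h at 37 °C, OD read at 590 nm. Growth expressed as fold of DMSO control. Triplicate wells, three independent repeats.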
# LNCaP [8] = test: Antiproliferative activity against androgen-sensitive human LNCaP cells assessed as inhibition of testosterone-induced cell growth at 0.125 uM incubated for 48 hrs by MTT assay relative to non-stimulation; type: functional; parameters: scale not given: the % may be the effect or the level left; how it was run: as §2
# LNCaP [9] = test: Antiproliferative activity against androgen-sensitive human LNCaP cells assessed as inhibition of DHT-induced cell growth at 0.125 uM incubated for 48 hrs by MTT assay; type: functional; parameters: scale not given: the % may be the effect or the level left; how it was run: as §4
# LNCaP [10] = test: Antiproliferative activity against androgen-sensitive human LNCaP cells assessed as inhibition of DHT-induced cell growth at 0.125 uM incubated for 48 hrs by MTT assay relative to non-stimulation; type: functional; parameters: scale not given: the % may be the effect or the level left; how it was run: as §4
# LNCaP [11] = test: Antiproliferative activity against androgen-sensitive human LNCaP cells assessed as inhibition of DHT-induced cell growth at 0.5 uM incubated for 48 hrs by MTT assay relative to non-stimulation; type: functional; parameters: scale not given: the % may be the effect or the level left; how it was run: as §4
# LNCaP [12] = test: Antiproliferative activity against androgen-sensitive human LNCaP cells assessed as inhibition of DHT-induced cell growth at 0.25 uM incubated for 48 hrs by MTT assay relative to non-stimulation; type: functional; parameters: scale not given: the % may be the effect or the level left; how it was run: as §3
# T1 sequence (P08684 whole entry): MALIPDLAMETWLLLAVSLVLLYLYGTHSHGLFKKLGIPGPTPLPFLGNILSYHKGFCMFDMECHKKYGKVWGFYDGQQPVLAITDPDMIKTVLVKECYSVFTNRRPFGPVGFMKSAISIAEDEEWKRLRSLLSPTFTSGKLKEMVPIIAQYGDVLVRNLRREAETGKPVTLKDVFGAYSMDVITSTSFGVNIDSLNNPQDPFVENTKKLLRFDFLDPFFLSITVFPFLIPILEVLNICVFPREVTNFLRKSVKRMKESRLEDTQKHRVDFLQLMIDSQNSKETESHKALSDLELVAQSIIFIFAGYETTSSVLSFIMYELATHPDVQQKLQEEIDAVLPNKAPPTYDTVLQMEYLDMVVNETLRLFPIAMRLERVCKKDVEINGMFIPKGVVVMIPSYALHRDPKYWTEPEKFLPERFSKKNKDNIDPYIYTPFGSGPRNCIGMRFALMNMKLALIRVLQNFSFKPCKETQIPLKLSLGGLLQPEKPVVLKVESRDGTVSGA
Compound,Kd (Cytochrome P450 3A4 [1]),IC50 (Cytochrome P450 3A4 [2]),IC50 (LNCaP [3]),IC50 (PC-3),IC50 (DU-145),Activity (LNCaP [4]),Activity (LNCaP [5]),Activity (LNCaP [6]),Activity (LNCaP [7]),Activity (LNCaP [8]),Activity (LNCaP [9]),Activity (LNCaP [10]),Activity (LNCaP [11]),Activity (LNCaP [12])
C[C@]12CC[C@H]3[C@@H]([C@H](C/C=C/C[C@@H]4CC5=CC(=O)CC[C@]5(C)[C@H]5CC[C@]6(C)[C@@H](O)CC[C@H]6[C@H]45)CC4=CC(=O)CC[C@@]43C)[C@@H]1CC[C@@H]2O,7.1 µM,6.5 µM,,,,,,,,,,,,
C[C@]12CC[C@H]3[C@@H]([C@H](/C=C/C=C/C=C/[C@@H]4CC5=CC(=O)CC[C@]5(C)[C@H]5CC[C@]6(C)[C@@H](O)CC[C@H]6[C@H]45)CC4=CC(=O)CC[C@@]43C)[C@@H]1CC[C@@H]2O,5.5 µM,1.2 µM,12 µM,13.6 µM,14.4 µM,86%,100%,98%,100%,45%,45%,76%,83%,83%
C[C@]12CC[C@H]3[C@@H](C([C@H]4C=CC[C@H]5C(=O)OC(=O)[C@@H]45)CC4=CC(=O)CC[C@@]43C)[C@@H]1CC[C@@H]2O (some centres not stated),,,131 µM,62.5 µM,86.5 µM,,,,,,,,,
C[C@]12CC[C@H]3[C@@H]([C@H](C/C=C\C[C@@H]4CC5=CC(=O)CC[C@]5(C)[C@H]5CC[C@]6(C)[C@@H](O)CC[C@H]6[C@H]45)CC4=CC(=O)CC[C@@]43C)[C@@H]1CC[C@@H]2O,0.37 µM,0.8 µM,,,,,,,,,,,,
C=C/C=C/[C@@H]1CC2=CC(=O)CC[C@]2(C)[C@H]2CC[C@]3(C)C(=O)CC[C@H]3[C@H]12,,,33.5 µM,51.7 µM,21.3 µM,,,,,,,,,
CC(=O)O[C@]1(C(C)=O)CC[C@H]2[C@@H]3C=C(Cl)C4=CC(=O)[C@@H]5C[C@@H]5[C@]4(C)[C@H]3CC[C@@]21C [CYPROTERONE ACETATE],,,59.6 µM,56.9 µM,50.7 µM,,,,,,,,,
C=C/C=C/[C@@H]1CC2=CC(=O)CC[C@]2(C)[C@H]2CC[C@]3(C)[C@H](O)CC[C@H]3[C@H]12,,,16.6 µM,31.5 µM,23.8 µM,,,,,,,,,
C[C@]12CC[C@H]3[C@@H]([C@H](/C=C/C=C/C=C/[C@@H]4CC5=CC(=O)CC[C@]5(C)[C@H]5CC[C@]6(C)[C@H](O)CC[C@H]6[C@H]45)CC4=CC(=O)CC[C@@]43C)[C@@H]1CC[C@H]2O,1.6 µM,22 µM,37.1 µM,44.5 µM,21.4 µM,100%,112%,84%,100%,82%,45%,54%,86%,84%
C[C@]12CCC(=O)C=C1C[C@@H](/C=C/C=C/C=C/[C@@H]1CC3=CC(=O)CC[C@]3(C)[C@H]3CC[C@]4(C)C(=O)CC[C@H]4[C@H]13)[C@@H]1[C@@H]2CC[C@]2(C)C(=O)CC[C@@H]12,1.4 µM,3.6 µM,72.7 µM,29 µM,53.6 µM,,,,,,,,,
C=C/C=C/[C@@H]1CC2=CC(=O)CC[C@]2(C)[C@H]2CC[C@]3(C)[C@@H](O)CC[C@H]3[C@H]12,,,28.8 µM,34.1 µM,29 µM,,,,,,,,,
